Measured values as given in ChEMBL document CHEMBL2434932, “Design, synthesis and biological evaluation of a novel class of potent TGR5 agonists based on a 4-phenyl pyridine scaffold” (Eur J Med Chem, 2013).
Activity calls are given as the source filed them. No cut-off for these calls is given here.

Experiments:
[1] = molecular target: T1, G-protein coupled bile acid receptor 1 (Homo sapiens, UniProt Q8TDU6); test: Agonist activity at human TGR5 expressed in HEK293 cells assessed CRE-induced luciferase activity after 5.5 hrs by reporter gene assay; assay type: functional, cell-based
T1 sequence (Q8TDU6 whole entry): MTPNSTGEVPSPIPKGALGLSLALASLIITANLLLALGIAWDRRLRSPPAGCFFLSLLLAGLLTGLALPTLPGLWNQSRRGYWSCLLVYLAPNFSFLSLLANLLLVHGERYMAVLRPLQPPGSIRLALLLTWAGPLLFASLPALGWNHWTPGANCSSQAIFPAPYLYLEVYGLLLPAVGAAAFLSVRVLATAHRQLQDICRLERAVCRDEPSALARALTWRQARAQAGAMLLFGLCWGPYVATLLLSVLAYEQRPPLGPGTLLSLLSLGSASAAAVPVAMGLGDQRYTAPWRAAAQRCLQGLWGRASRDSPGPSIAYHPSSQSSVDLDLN

[2] = molecular target: T2, G-protein coupled bile acid receptor 1 (Mus musculus, UniProt Q80SS6); test: Agonist activity at mouse TGR5 expressed in HEK293 cells assessed CRE-induced luciferase activity after 5.5 hrs by reporter gene assay; assay type: functional, cell-based
T2 sequence (Q80SS6 whole entry): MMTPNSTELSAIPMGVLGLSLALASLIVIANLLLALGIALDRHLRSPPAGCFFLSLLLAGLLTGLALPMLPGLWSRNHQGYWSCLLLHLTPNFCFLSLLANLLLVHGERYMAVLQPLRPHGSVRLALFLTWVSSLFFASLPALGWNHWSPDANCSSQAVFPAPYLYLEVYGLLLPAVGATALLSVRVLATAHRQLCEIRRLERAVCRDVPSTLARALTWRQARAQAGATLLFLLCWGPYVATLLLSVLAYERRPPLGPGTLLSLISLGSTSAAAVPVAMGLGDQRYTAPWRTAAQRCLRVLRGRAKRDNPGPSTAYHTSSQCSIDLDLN
Procedure, shortened: (§1)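 HEK293 cells were stably transfected with a human or mouse TGR5 expression plasmid plus a CRE-driven luciferase reporter (pGL4.29). Cells were seeded and incubated overnight in DMEM with 10% FBS at 37 °C in 5% CO2, then exposed in fresh medium to a range of test concentrations. Luciferase read-out. EC50 was taken from at least two independent experiments at eight concentrations each, mean ± SD.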

[3] = molecular target: T3, G-protein coupled bile acid receptor 1 (Mus musculus) (UniProt Q80SS6); test: Agonist activity at mouse TGR5 expressed in HEK293 cells assessed CRE-induced luciferase activity after 5.5 hrs by reporter gene assay relative to control; assay type: functional, cell-based; design: concentration or dose not given beside the values
T3 sequence (whole entry): T2 sequence (Q80SS6 whole entry)
Procedure, shortened: as §1, with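 “read-out. Max effect % was scaled from DMSO vehicle (0%) to the INT-777 reference (100%).” for “read-out.”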

[4] = molecular target: T4, G-protein coupled bile acid receptor 1 (Homo sapiens) (UniProt Q8TDU6); test: Agonist activity at human TGR5 expressed in HEK293 cells assessed CRE-induced luciferase activity at 10 uM after 5.5 hrs by reporter gene assay; assay type: functional, cell-based
T4 sequence (whole entry): T1 sequence (Q8TDU6 whole entry)

Mus musculus [5] = test: Toxicity in oral glucose loaded ICR mouse assessed as effect on size of the gallbladder at 50 mg/kg, po; assay type: organism-based; design: dose 50 mg/kg, route oral; details: in vivo
Procedure, shortened: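 Male ICR mice from the OGTT (oral dose 50 mg/kg in 0.25% CMC, n = 7–8 per group) were re-fed for 2 h after the test. The gallbladders were then ligated and removed. Gallbladder size was measured by vernier caliper. Bile weight was taken as the gross weight of gallbladder with bile minus the net gallbladder weight.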

[6] = Half life in Sprague-Dawley rat at 5 mg/kg, po; assay type: ADME, organism-based; design: dose 5 mg/kg, route oral; details: in vivo
Procedure, shortened: (§2)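 Male SD rats, n = 6 per group, dosed orally at 5 mg/kg as a 0.25% CMC-Na formulation. PK parameters were derived by non-compartmental analysis and are reported as mean ± SD.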

[7] = AUC (0 to infinity) in Sprague-Dawley rat at 5 mg/kg, po; assay type: ADME, organism-based; design: dose 5 mg/kg, route oral, time infinity; details: plasma; procedure, shortened: as §2
[8] = Clearance in Sprague-Dawley rat at 5 mg/kg, po; assay type: ADME, organism-based; design: dose 5 mg/kg, route oral; details: in vivo; procedure, shortened: as §2
[9] = MRT (0 to t) in Sprague-Dawley rat at 5 mg/kg, po; assay type: ADME, organism-based; design: dose 5 mg/kg, route oral; details: in vivo; procedure, shortened: as §2
[10] = MRT (0 to infinity) in Sprague-Dawley rat at 5 mg/kg, po; assay type: ADME, organism-based; design: dose 5 mg/kg, route oral; details: in vivo; procedure, shortened: as §2
Mus musculus [11] = test: Antidiabetic activity in oral glucose loaded ICR mouse assessed as reduction of blood glucose AUC (0 to 120 mins) at 50 mg/kg, po; assay type: functional, organism-based; design: dose 50 mg/kg
Procedure, shortened: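 Male ICR mice were fasted overnight and dosed orally at 50 mg/kg in 0.25% CMC vehicle (n = 7–8 per group), 30 min before an oral glucose load of 4 g/kg. Tail-clip blood glucose was measured before dosing and at 0, 15, 30, 60 and 120 min after the load. AUC0–120 min was calculated by the trapezoidal rule using each animal's 0-min glucose as its baseline.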

[12] = Cmax in Sprague-Dawley rat at 5 mg/kg, po; assay type: ADME, organism-based; design: dose 5 mg/kg, route oral; details: in vivo; procedure, shortened: as §2
[13] = AUC (0 to t) in Sprague-Dawley rat at 5 mg/kg, po; assay type: ADME, organism-based; design: dose 5 mg/kg, route oral; details: plasma; procedure, shortened: as §2
[14] = Tmax in Sprague-Dawley rat at 5 mg/kg, po; assay type: ADME, organism-based; design: dose 5 mg/kg, route oral; details: in vivo; procedure, shortened: as §2

SMILES	EC50 [1]	EC50 [2]	Activity [3]	other results
O=C(c1ccc(Cl)cc1)N(Cc1cc(C(F)(F)F)cc(C(F)(F)F)c1)Cc1cnccc1-c1ccccc1	7430 nM			
O=S(=O)(c1cc(C(F)(F)F)cc(C(F)(F)F)c1)N(Cc1ccccc1)Cc1cnccc1-c1ccccc1F	2100 nM			
O=S(=O)(NCc1cnccc1-c1ccccc1F)c1cc(C(F)(F)F)cc(C(F)(F)F)c1	63 nM	820 nM	148%	
CCOc1nccc(-c2ccccc2F)c1CNS(=O)(=O)c1cc(C(F)(F)F)cc(C(F)(F)F)c1				Activity [4]: 18%
O=C(c1ccoc1)N(Cc1cc(C(F)(F)F)cc(C(F)(F)F)c1)Cc1cnccc1-c1ccccc1	320 nM			
O=S(=O)(NCc1c(-c2ccccc2F)ccnc1Cl)c1cc(C(F)(F)F)cc(C(F)(F)F)c1	406 nM			
NCc1cnccc1-c1ccccc1F				Activity [4]: 1%
O=S(=O)(NCc1cnccc1-c1c(F)cccc1F)c1cc(C(F)(F)F)cc(C(F)(F)F)c1	62 nM	550 nM	123%	
CC(NCc1cnccc1-c1ccccc1F)c1cc(C(F)(F)F)cc(C(F)(F)F)c1 (racemic)	204 nM	2040 nM	117%	
O=C(C1CCCCC1)N(Cc1cc(C(F)(F)F)cc(C(F)(F)F)c1)Cc1cnccc1-c1ccccc1				Activity [4]: 19%
O=C(c1ccco1)N(Cc1cc(C(F)(F)F)cc(C(F)(F)F)c1)Cc1cnccc1-c1ccccc1F	500 nM			
N#CC(NCc1cnccc1-c1c(F)cccc1F)c1cc(C(F)(F)F)cc(C(F)(F)F)c1 (racemic)	51 nM	100 nM	123%	
N#CC(NCc1cnccc1-c1ccccc1)c1cc(C(F)(F)F)cc(C(F)(F)F)c1 (racemic)	61 nM	370 nM	120%	
COC(=O)C(NCc1cnccc1-c1ccccc1F)c1cc(C(F)(F)F)cc(C(F)(F)F)c1 (stereo unspecified)	440 nM			
O=C(c1ccco1)N(Cc1cnccc1-c1ccccc1F)S(=O)(=O)c1cc(C(F)(F)F)cc(C(F)(F)F)c1	32 nM	910 nM	139%	
CC[C@H]1[C@@H](O)[C@@H]2[C@H](C[C@H](O)[C@]3(C)[C@@H]([C@H](C)C[C@H](C)C(=O)O)CC[C@@H]23)[C@@]2(C)CC[C@@H](O)C[C@@H]12			100%	
CCC(=O)N(Cc1cc(C(F)(F)F)cc(C(F)(F)F)c1)Cc1cnccc1-c1ccccc1	1270 nM			
O=C(c1ccsc1)N(Cc1cnccc1-c1ccccc1F)S(=O)(=O)c1cc(C(F)(F)F)cc(C(F)(F)F)c1	53 nM	1090 nM	146%	
O=C(NCc1cnccc1-c1ccccc1F)c1cc(C(F)(F)F)cc(C(F)(F)F)c1				Activity [4]: 46%

SMILES	EC50 [1]	EC50 [2]	Activity [3]	other results
O=C(c1ccsc1)N(Cc1cc(C(F)(F)F)cc(C(F)(F)F)c1)Cc1cnccc1-c1ccccc1	120 nM	230 nM	111%	
O=C(c1cccs1)N(Cc1cc(C(F)(F)F)cc(C(F)(F)F)c1)Cc1cnccc1-c1ccccc1	260 nM	300 nM	127%	
N#CC(c1cc(C(F)(F)F)cc(C(F)(F)F)c1)N(Cc1ccco1)Cc1cnccc1-c1ccccc1F (racemic)	892 nM			
O=C(O)C(NCc1cnccc1-c1ccccc1F)c1cc(C(F)(F)F)cc(C(F)(F)F)c1 (stereo unspecified)				Activity [4]: 16%
CCC(NCc1cnccc1-c1ccccc1F)c1cc(C(F)(F)F)cc(C(F)(F)F)c1 (racemic)	384 nM			
CCCN(Cc1cnccc1-c1ccccc1F)C(C#N)c1cc(C(F)(F)F)cc(C(F)(F)F)c1 (racemic)	466 nM			
O=C1COc2nccc(-c3ccccc3F)c2CN1Cc1cc(C(F)(F)F)cc(C(F)(F)F)c1			130%	
Fc1ccccc1-c1ccncc1CNCc1cc(C(F)(F)F)cc(C(F)(F)F)c1	458 nM			
O=C(c1ccco1)N(Cc1cc(C(F)(F)F)cc(C(F)(F)F)c1)Cc1cnccc1-c1ccccc1	470 nM			
FC(F)(F)c1cc(CNCc2cnccc2-c2ccccc2)cc(C(F)(F)F)c1	580 nM			
CC(=O)N(Cc1cc(C(F)(F)F)cc(C(F)(F)F)c1)Cc1cnccc1-c1ccccc1	910 nM			
O=S(=O)(NCc1c(-c2ccccc2F)ccnc1-c1ccccc1)c1cc(C(F)(F)F)cc(C(F)(F)F)c1				Activity [4]: 18%
CCC(c1cc(C(F)(F)F)cc(C(F)(F)F)c1)N(Cc1cnccc1-c1ccccc1)C(=O)c1ccco1 (racemic)	1230 nM			
N#CC(NCc1cnccc1-c1ccccc1F)c1cc(C(F)(F)F)cc(C(F)(F)F)c1 (racemic)	35 nM	150 nM	121%	Activity (Mus musculus [5]): Non-toxic; half-life [6]: 2.3 h; AUC(0-inf) [7]: 55 ng·h/mL; CL/F [8]: 1520 mL/min/kg; MRT last [9]: 2.6 h; MRT inf [10]: 3.6 h; Activity (Mus musculus [11]): inactive; Cmax [12]: 16.3 ng/mL; AUC(0-t) [13]: 49.1 ng·h/mL; Tmax [14]: 1.9 h
O=C(c1ccccc1)N(Cc1cc(C(F)(F)F)cc(C(F)(F)F)c1)Cc1cnccc1-c1ccccc1	350 nM			
O=C(c1ccncc1)N(Cc1cc(C(F)(F)F)cc(C(F)(F)F)c1)Cc1cnccc1-c1ccccc1	4080 nM			
O=C(c1ccccc1)N(Cc1cnccc1-c1ccccc1F)S(=O)(=O)c1cc(C(F)(F)F)cc(C(F)(F)F)c1	31 nM	850 nM	144%	
CC(c1cc(C(F)(F)F)cc(C(F)(F)F)c1)N(Cc1cnccc1-c1ccccc1)C(=O)c1ccco1 (racemic)	310 nM	1180 nM	119%	
